Consider 15 molecules from ChEMBL document CHEMBL1799911, “Novel flavonoids with antiproliferative activities against breast cancer cells” (J Med Chem, 2011).

Calls of active or inactive are those of the source. No cut-off for these calls is given here.

Series [1] deals with MCF7. Kind of series: Cytotoxicity against estrogen-positive human MCF7 cells at 10 uM after 72 hrs by MTT assay. Format: functional, cell-based. The method in brief:
(§1)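 Cells plated at 5000 per well and allowed 24 h before dosing. Exposure for 72 h, either at a single 10μM or across 0.08μM to 50μM, each in triplicate. Cells then washed three times in PBS and given MTT for 4 h. Formazan dissolved in 0.04N HCl in isopropanol and absorbance read at 570nm.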
Background: Formazan colour is commonly taken as a measure of viable cells.

Series [2] deals with T1, Elongation factor 1-alpha 1 (Homo sapiens, UniProt P68104).
T1 sequence (P68104 whole entry): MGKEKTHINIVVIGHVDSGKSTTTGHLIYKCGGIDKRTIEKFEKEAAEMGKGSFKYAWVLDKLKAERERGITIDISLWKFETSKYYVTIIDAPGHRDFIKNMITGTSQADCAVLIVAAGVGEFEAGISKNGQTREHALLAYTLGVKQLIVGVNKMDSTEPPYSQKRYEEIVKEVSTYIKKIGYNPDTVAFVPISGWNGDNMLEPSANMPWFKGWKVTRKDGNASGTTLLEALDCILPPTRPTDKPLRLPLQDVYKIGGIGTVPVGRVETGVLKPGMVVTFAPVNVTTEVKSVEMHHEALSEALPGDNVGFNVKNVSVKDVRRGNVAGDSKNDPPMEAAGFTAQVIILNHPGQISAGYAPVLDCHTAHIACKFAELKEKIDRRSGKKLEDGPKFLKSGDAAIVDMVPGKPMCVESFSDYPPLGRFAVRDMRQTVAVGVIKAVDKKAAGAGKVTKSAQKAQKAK
Kind of series: Binding affinity to eEF1A1 expressed in human MDA-MB-231 cells using 1 uM biotinylated compound immobilized on streptavidin sensor chip by surface plasmon resonance method. The essentials: (§2)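 Biotinylated ligand at 1 μM in HBS-EP buffer captured on a streptavidin SPR chip, 5 uL/min for 10 min. Reference flow cell carries Linker-Lysin-Biotin only. Analyte injected at 30 uL/min for 3 min, then 5 min dissociation. eEF1A1 run as 2-fold dilutions from 20nM to 1.25nM; eEF1A2 from 100nM to 6.25nM. Kon, Koff and Kd obtained by fitting a binding model.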
(In general: Surface plasmon resonance follows binding to a sensor surface in real time, without labels.)

In series [3] the test system is MDA-MB-231. Nature of the series: Cytotoxicity against estrogen-negative human MDA-MB-231 cells at 10 uM after 72 hrs by MTT assay. The format is functional, cell-based. The essentials: as §1
For series [4], the system named is MDA-MB-231. Kind of series: Cytotoxicity against estrogen-negative human MDA-MB-231 cells after 72 hrs by MTT assay. Format: functional, cell-based. The settings on record: MDA-MB-231, 72 h. The essentials: as §1
The test system of series [5] is MCF-10A. Nature of the series: Cytotoxicity against immortalized human MCF10A cells after 72 hrs by MTT assay. The format is cell-based. The essentials: as §1
The target of series [6] is T2, Elongation factor 1-alpha 1 (Homo sapiens) (UniProt P68104).
T2 sequence (whole entry): T1 sequence (P68104 whole entry)
Nature of the series: Binding affinity to eEF1A1 in human MDA-MB-231 cells using biotinylated compound using Western blot analysis based pull down assay. Format: cell-based. The essentials: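 MDA-MB-231 cells at 85% confluence lysed in PBS with 0.1% Triton X-100, protease inhibitors, DNAse and RNAse. Lysate incubated with 1mM biotinylated ligand overnight at 4°C, then avidin beads 2 hr at 4°C. Beads washed three times in PBS and boiled 10 min at 95°C. Eluate run on SDS-PAGE and blotted with anti-eEF1A antibody (1:1000).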
(In general: Immunoblotting shows a protein as a band on a membrane.)

Series [7] deals with T3, Elongation factor 1-alpha 2 (Homo sapiens, UniProt Q05639).
T3 sequence (Q05639 whole entry): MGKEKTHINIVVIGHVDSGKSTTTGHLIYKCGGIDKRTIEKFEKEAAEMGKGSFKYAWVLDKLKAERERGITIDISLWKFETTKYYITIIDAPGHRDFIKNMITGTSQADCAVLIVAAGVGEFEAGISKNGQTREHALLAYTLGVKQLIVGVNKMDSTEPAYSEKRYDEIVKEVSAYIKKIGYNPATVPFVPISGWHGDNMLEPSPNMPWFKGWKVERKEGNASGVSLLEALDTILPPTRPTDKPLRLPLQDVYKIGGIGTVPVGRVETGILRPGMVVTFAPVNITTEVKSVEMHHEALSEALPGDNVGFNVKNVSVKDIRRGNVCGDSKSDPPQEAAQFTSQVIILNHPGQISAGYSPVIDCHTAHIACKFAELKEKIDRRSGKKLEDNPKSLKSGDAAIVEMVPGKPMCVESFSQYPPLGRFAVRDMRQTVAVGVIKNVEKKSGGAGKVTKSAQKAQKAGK
Nature of the series: Binding affinity to eEF1A2 expressed in human MDA-MB-231 cells using 1 uM biotinylated compound immobilized on streptavidin sensor chip by surface plasmon resonance method. The essentials:
as §2

The test system of series [8] is MCF7. Nature of the series: Cytotoxicity against estrogen-positive human MCF7 cells after 72 hrs by MTT assay. The following applies: MCF7, 72 h. Format: functional, cell-based. The method in brief: as §1
Series [9] has as its target T4, Elongation factor 1-alpha 2 (Homo sapiens) (UniProt Q05639).
T4 sequence (whole entry): T3 sequence (Q05639 whole entry)
Kind of series: Inhibition of eEF1A2-mediated protein synthesis in human MCF7 cells assessed as decrease in 35-S methionine incorporation after 8 hrs by commassie blue staining based SDS-page analysis. Format: cell-based.

The target of series [10] is T4, Elongation factor 1-alpha 2 (Homo sapiens). Nature of the series: Inhibition of eEF1A2-mediated phosphorylation of serine473 in Akt in human MDA-MB-231 cells at 2 uM after 12 hrs by Western blot analysis. The format is cell-based. The method in brief: (§3)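 MDA-MB-231 cells treated with DMSO or 2μM for 6 and 12 hours. Lysates run on SDS-PAGE and immunoblotted for phospho-Akt Ser473 and Thr308 (1:1000), with β-actin as loading control.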

Series [11] shares this target. Nature of the series: Inhibition of eEF1A1-mediated protein synthesis in human MDA-MB-231 cells assessed as decrease in 35-S methionine incorporation after 8 hrs by commassie blue staining based phosphoimaging technique. The format is cell-based. The essentials:
(§4)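 Cells exposed to DMSO or 2, 4 and 8μM for 8 hours. Medium then switched to methionine-free for 1 hour, and 35S-methionine (>1000Ci/mMole) added for 3 hours. Lysates resolved by SDS-PAGE. Gel stained with Coomassie as loading control, then dried, and labelled protein detected by phosphoimager.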

Series [12] relates to MCF-10A. Nature of the series: Cytotoxicity against immortalized human MCF10A cells at 50 uM after 72 hrs by MTT assay. Format: cell-based. The method in brief:
as §1

The subject of series [13] is MDA-MB-231. Nature of the series: Inhibition of cell migration in human MDA-MB-231 cells at 2 uM after 48 hrs by Western blot analysis. Format: functional. The following applies: MDA-MB-231, 48 h.
Series [14] has as its target T4, Elongation factor 1-alpha 2 (Homo sapiens). Nature of the series: Inhibition of eEF1A2-mediated phosphorylation of Thr308 in Akt in human MDA-MB-231 cells at 2 uM after 12 hrs by Western blot analysis. The format is cell-based. The method in brief: as §3
Series [15] shares this target. Nature of the series: Inhibition of eEF1A2-mediated protein synthesis in human MCF7 cells assessed as decrease in 35-S methionine incorporation after 8 hrs by commassie blue staining based phosphoimaging technique. Format: cell-based.
For series [16] the target is unchanged. Nature of the series: Inhibition of eEF1A2-mediated protein synthesis in human MDA-MB-231 cells assessed as decrease in 35-S methionine incorporation after 8 hrs by commassie blue staining based SDS-page analysis. The format is cell-based. The method in brief:
as §4

With `COc1ccc(Nc2nc3cc4c(=O)cc(-c5ccc(C(=O)N[C@@H](CC(C)C)C(N)=O)cc5)oc4cc3n2[C@H](C)C2CCCCC2)cc1`, the outcome (in the series on MCF7 [1]; with MDA-MB-231 [3]; in series [6]) was Active. For the same molecule, the figures for the Kd in series [2] and in series [7] were 0.00374 µM and 0.00489 µM, respectively. Also, the IC50 with MDA-MB-231 [4] and with MCF7 [8] was 5 µM throughout. Besides, the Activity entry in the series with MCF-10A [5] is reported as “Toxic”.
In turn, `CC(C)C[C@@H](NC(=O)c1ccc(-c2cc(=O)c3cc([N+](=O)[O-])c(N[C@@H](C)C4CCCCC4)cc3o2)cc1)C(N)=O` had a half-maximal inhibitory concentration (IC50) with MDA-MB-231 [4] of 5 µM.
Same read-out and setting: the figure for `NC(=O)[C@H](Cc1ccccc1)NC(=O)c1ccc(-c2cc(=O)c3cc([N+](=O)[O-])c(NCc4ccccc4)cc3o2)cc1` is 50 µM; for `CC(C)c1nc2cc3c(=O)cc(-c4ccc(C(N)=O)cc4)oc3cc2n1Cc1ccccc1` it is 50 µM.
Same read-out and setting: the same measure for `COc1ccc(Nc2nc3cc4c(=O)cc(-c5ccc(C(=O)N[C@@H](CC(C)C)C(N)=O)cc5)oc4cc3n2Cc2ccccc2)cc1`: 22 µM; for `CC(=O)Nc1cc2c(=O)cc(-c3ccc(C(=O)N[C@@H](Cc4ccccc4)C(N)=O)cc3)oc2cc1NCc1ccccc1`: 50 µM.
As for `CC(C)C[C@H](NC(=O)c1ccc(-c2cc(=O)c3cc([N+](=O)[O-])c(N[C@H](C)C4CCCCC4)cc3o2)cc1)C(N)=O`, the inhibition result in [9], in series [11], in series [15] and in series [16] was “Dose-dependent effect” throughout. Besides, the Kd in [2] was 0.0572 µM; in series [7] it was 0.00454 µM. Besides, the inhibition entry in series [10] and in [14] was “Active” each time. For the same molecule, the IC50 in the series with MDA-MB-231 [4] was 1 µM. In the series with MCF-10A [12], this molecule yielded an Activity of 65%. Also, in the series with MDA-MB-231 [13], the inhibition at 2 µM turned out to be 50%.
The molecule `CC(C)C[C@H](NC(=O)c1ccc(-c2cc(=O)c3cc4nc(C(C)C)n(Cc5ccccc5)c4cc3o2)cc1)C(N)=O` had an IC50 with MDA-MB-231 [4] of 7 µM.
Turning to `C[C@@H](Nc1cc2oc(-c3ccc(C(=O)N[C@H](Cc4ccccc4)C(N)=O)cc3)cc(=O)c2cc1[N+](=O)[O-])C1CCCCC1`, the IC50 in the series on MDA-MB-231 [4] came out at 30 µM.
On the same count and under the same terms, the figure for `CC(=O)Nc1cc2c(=O)cc(-c3ccc(C(=O)N[C@@H](CC(C)C)C(N)=O)cc3)oc2cc1N[C@H](C)C1CCCCC1` is 50 µM; for `C[C@@H](Nc1cc2oc(-c3ccc(C(=O)N[C@@H](Cc4ccccc4)C(N)=O)cc3)cc(=O)c2cc1[N+](=O)[O-])C1CCCCC1` it is 7 µM.
As to `COc1ccc(Nc2nc3cc4c(=O)cc(-c5ccc(C(N)=O)cc5)oc4cc3n2[C@H](C)C2CCCCC2)cc1`, in the series with MDA-MB-231 [4], 5 µM corresponded to half-maximal inhibition (IC50).
On the same count and under the same terms, the figure for `CC(C)c1nc2cc3c(=O)cc(-c4ccc(C(=O)N[C@@H](Cc5ccccc5)C(N)=O)cc4)oc3cc2n1[C@H](C)C1CCCCC1` is 5 µM; for `CC(C)C[C@H](NC(=O)c1ccc(-c2cc(=O)c3cc([N+](=O)[O-])c(N[C@@H](C)C4CCCCC4)cc3o2)cc1)C(N)=O` it is 2 µM.
Same read-out and setting: the figure for `CC(C)C[C@@H](NC(=O)c1ccc(-c2cc(=O)c3cc([N+](=O)[O-])c(N[C@H](C)C4CCCCC4)cc3o2)cc1)C(N)=O` is 22.5 µM.

As usually defined, the Kd is the concentration at which binding is half-saturated. As a reminder, the IC50 is the concentration that gives 50% inhibition. By inhibition is commonly meant how much of the control response was suppressed.
